Experimental findings from PMC7126824 (European Journal of Medicinal Chemistry, 2011) are described below.

The test system of experiment [1] is HEL (human lung fibroblast) cells. The experiment is described as follows: Cytostatic activity: inhibition of cell proliferation. The experiment is classed as cell-based. As to conditions: read-out: IC50 (50% inhibitory concentration).
Experiment [2] has as its system HeLa (human cervix carcinoma) cells. The experiment is described as follows: Cytostatic activity: inhibition of tumor cell proliferation. In kind it is cell-based. As to conditions: read-out: IC50 (50% inhibitory concentration). An outline of the steps: (§1)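 Exponentially growing tumour cells were seeded in 96-well plates with a range of test-compound concentrations: CEM lymphocytes at 75,000 cells/well for 3 days, HeLa cervix carcinoma cells at 20,000 cells/well for 4 days. Viable cells were counted with a Coulter counter. The 50% value is the concentration inhibiting tumour cell proliferation by 50%.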

The test system of experiment [3] is CEM (human lymphocyte) cells. Described as above. The settings on record: read-out: IC50 (50% inhibitory concentration). In kind it is cell-based. An outline of the steps: as §1
In experiment [4] the test system is MDCK, HEL, CrFK, HeLa and CEM cells. Kind of experiment: Cytostatic activity over the cell culture panel of Table 4. The experiment is classed as cell-based. As to conditions: read-out: IC50, range over the cell cultures.
In experiment [5] the test system is HCMV AD-169 strain. Kind of experiment: Antiviral assay: inhibition of virus-induced cytopathicity in HEL cell cultures. The settings on record: Human betaherpesvirus 5, AD169, HEL, read-out: EC50 against HCMV AD-169 strain. In kind it is cell-based, human cytomegalovirus.
In experiment [6] the test system is HCMV Davis strain. The description is as above. In kind it is cell-based, human cytomegalovirus. As to conditions: Human betaherpesvirus 5, HEL, read-out: EC50 against HCMV Davis strain.

Like-named read-outs stand apart in the source and are kept apart here.

Regarding `S=C(NN=Cc1ccc(Cl)s1)Nc1ccccc1` [Compound 2, 5-Chlorothiophene-2-carboxaldehyde-N(4)phenyl thiosemicarbazone], the IC50 in experiment [1] is 10.4 µM; in experiment [2], 7.1 µM; in experiment [3] (Homo sapiens, CCRF-CEM), 10 µM; in experiment [4] it was 7.1 to 57.8 µM.
In the case of `N.N.[Cl][Pt][Cl]` [cisplatinum, reference compound], in experiment [3] (CEM cells), the IC50 was 2.2 µM.
`Nc1nc(O)c2ncn(COC(CO)CO)c2n1` [ganciclovir]: the results for the EC50 in experiment [5] and in experiment [6] were 5 µM and 3.4 µM, respectively.
